FGF22 binding = shifts melting point of recombinant human FGF22 | Q9HCT0 | recombinant FGF22 thermal shift, SYPRO orange fluorescence; percent of sucrose octasulfate shift, DMSO zero | activity (Tm shift, normalised), % at 9.99 µM | 1.5% of 340,000 active | AID 651658;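 active = mean Tm shift, scaled 0 neutral to 100 positive control, at about 1.3% or above, every replicate too, limit read from the data; inconclusive = no clear call, values can overlap the other calls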
Target sequence (Q9HCT0 whole entry, looked up): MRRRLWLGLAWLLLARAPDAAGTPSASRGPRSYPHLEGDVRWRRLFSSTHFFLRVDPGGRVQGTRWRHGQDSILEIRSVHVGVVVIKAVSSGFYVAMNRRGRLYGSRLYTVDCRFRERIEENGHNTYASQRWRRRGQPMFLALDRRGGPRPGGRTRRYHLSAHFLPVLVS
S100A4 inh HTS = S100A4-myosin IIA interaction inhibition. P26447. S100A4/TAMRA-MyoIIA peptide fluorescence polarization. inhibition, % at 10.7 µM. 0.14% of 360,000 active;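 active = mean inhibition of at least 70% across replicates, with every replicate also reaching that level; inconclusive = mean inhibition reaches 70% but some replicates fall short; inactive = mean inhibition below 70%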
Target sequence (P26447 whole entry, looked up): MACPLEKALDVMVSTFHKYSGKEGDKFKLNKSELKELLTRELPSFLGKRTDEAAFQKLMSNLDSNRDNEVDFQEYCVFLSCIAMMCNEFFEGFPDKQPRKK
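System – human S100A4 monomer protein, biochemical binding assay · Buffer or medium – Calcium-containing HEPES buffer, pH 7.2 · Timing – 5 min between mix addition and reading · Also added – TAMRA-labelled myosin IIA heavy-chain peptide probe, 5 nM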
CFTR F508del cor = CFTR F508del correction in bronchial cells. CFBE cells, YFP halide quenching; stimulated with forskolin plus potentiator P3; % fluorescence drop versus neutral controls. AID 720511. activity (quench increase), % at 7.58 µM. 0.36% of 350,000 active;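 active = mean added fluorescence quench of at least 8% versus neutral control, with both replicates also reaching 8%; inconclusive = only one of the mean or replicate conditions met; inactive = mean below 8% and not both replicates reaching 8%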;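 note: cells transiently co-express mutant CFTR-F508del with the halide-sensitive YFP; corrector assay measuring rescue of mutant channel to the surface after 24 h compound exposure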
E-selectin induc = induces E-selectin expression in human endothelial cells; activation, % at 7.58 µM; AID 686992; HUVEC E-selectin immunofluorescence imaging; normalized: neutral wells 0, TNF-alpha wells 100; 0.37% of 260,000 active;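 active = mean E-selectin-positive cell signal at least 10% of the positive control, reached in at least 60% of replicates, without over 20% cell loss; inconclusive = no rule given, readout overlaps actives, possibly toxicity-flagged; inactive = the rest, including those meeting only one limit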
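Assay system: HUVEC primary endothelial cells. Input: 3,000 HUVEC seeded per well. Doses: one compound dose added by pin transfer. Read-out basis: % PE-positive cells. Benchmarks: TNF-alpha high, DMSO low. Detection: immunofluorescence imaging. Buffer or medium: EGM-2, gelatin.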
Env fusion inh = inhibitors of HIV Env-mediated cell fusion; HeLa-JRFL Env/CEM21 cell fusion, luciferase; inhibition, % at 12.3 µM; 1.1% of 360,000 active; AID 651610;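 active = mean replicate inhibition score of at least 50 and every replicate individually at or above 50; inconclusive = only one of the two criteria met; inactive = mean below 50 and not all replicates reaching 50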;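 note: 0% = plate neutral controls and 100% = maraviroc near 300 nM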
* hit, by the source's call; ? = inconclusive; . = no result shown; + = active, no number; [ ] = dose if it differs, or a comment. Most compounds without a hit are left out; they make up all but 2.7% or so of the library.

SMILES | FGF22 binding | S100A4 inh HTS | CFTR F508del cor | E-selectin induc | Env fusion inh
O=C(CSc1nc2ccccc2s1)NCc1ccc2c(c1)OCO2 | . | . | . | 2 | 15
CN(Cc1ccccc1)S(=O)(=O)c1ccc(NC(=S)NC(=O)C2CCCC2)cc1 | 0 | -1 | 14* | . | .
C[C@H]1CN([C@@H](C)CO)S(=O)(=O)c2ccc(Br)cc2O[C@@H]1CN(C)C(=O)C1CCC1 | . | . | -2 | 0 | 24[16.7 µM]
COc1ccc(/C=C(\NC(=O)c2ccccc2)C(=O)OCC2CCCN3CCCCC23)cc1OC (stereo not given) | 44* | -5 | -3 | . | 5
Cc1ccc(C(C(=O)NC2CCCCC2)N(C(=O)c2csnn2)C2CCCC2)o1 (stereo not given) | . | -2 | . | . | 71*
CC1=Nc2cc(C(=O)NCC3CCCO3)ccc2Sc2ccc(C)cc21 (stereo not given) | 0 | 3 | 10* | . | -376
Cc1nnc(NC(=O)CSc2n[nH]c(-c3ccccc3C)n2)s1 | 0 | 1 | 1 | 0 | 1
CC(C)CC#Cc1cnc2c(c1)C(=O)N([C@H](C)CO)C[C@@H](C)[C@@H](CN(C)Cc1ccccn1)O2 | 1 | -2 | -2 | 0 | -26[16.7 µM]
O=C(Nc1nncs1)C1c2ccccc2Oc2ccccc21 | . | . | . | . | 59*
Nc1cccc(S(=O)(=O)c2ccc(N)c(N)c2)c1 | 43* | -3 | . | . | -14
CC(C)(O)C#Cc1ccc(CN2CCN(Cc3ccsc3)C(CCO)C2)cc1 (stereo not given) | 43* | 3 | 0 | . | -6
CC(C)C(=O)NNC(=O)CSc1nc(C2CCCCC2)nc2ccccc12 | . | . | . | . | 26
Cc1noc(C)c1NC(=O)N(C)C[C@H]1Oc2ncc(C#CC(C)C)cc2C(=O)N([C@@H](C)CO)C[C@@H]1C | 0 | -11 | 0 | 0 | 4[16.7 µM]
COc1ccc(S(=O)(=O)Nc2ccc3c(c2)C(=O)N([C@H](C)CO)C[C@@H](C)[C@@H](CN(C)Cc2ccc(Cl)c(Cl)c2)O3)cc1 | -1 | -6 | 13* | 29* | -1[16.7 µM]
Cc1ccc(Cn2nc(C)c(/C=N/NC(=O)c3cccnc3)c2C)cc1 | 43* | 1 | -2 | 3 | 18
CC(C)CN(C(=O)COC(=O)C12CC3CC(CC(Cl)(C3)C1)C2)c1c(N)n(Cc2ccccc2)c(=O)[nH]c1=O | 0 | 0 | -2 | -2 | 33
C[C@@H]1CCCCO[C@@H](CN(C)S(=O)(=O)c2ccc(F)cc2)[C@@H](C)CN([C@H](C)CO)C(=O)c2cc(NC(=O)CCCN(C)C)ccc2O1 | 0 | 7 | -3 | 0 | 17[16.7 µM]
NC1=C(Cl)C(=O)c2ccc(S(N)(=O)=O)cc2C1=O | 0 | 8 | -4 | 0 | 63*
CN(C[C@@H]1N[C@H](CO)[C@H]1c1ccccc1)C(=O)c1ccccn1 | 0 | -3 | 8.6* | 0 | .
CC(C)Cn1c(N)c(C(=O)COC(=O)c2ccc3c(c2)OCCO3)c(=O)n(C)c1=O | . | . | . | . | 35
O=C(/C=C/c1ccccc1)NC(NC(=S)Nc1ccc(Cl)cc1)C(Cl)(Cl)Cl (stereo not given) | . | . | . | . | 61*
COc1ccc(CNC(=O)C2(C)Cc3ccccc3C(=O)O2)cc1 (stereo not given) | 44* | -1 | 2 | . | -38
COc1ccc2cc(C(c3nnnn3CC3CCCO3)N3CCOCC3)c(=O)[nH]c2c1 (stereo not given) | . | . | . | . | -22
O=C(CNC(=O)c1ccccc1Br)N/N=C/c1ccccc1O | 43* | 3 | -1 | . | 2
COc1ccc(S(=O)(=O)Nc2cccc3c2O[C@H](CN(C)C(=O)Nc2ccc(C(F)(F)F)cc2)[C@H](C)CN([C@@H](C)CO)C3=O)cc1 | 0 | 1 | 1 | 0 | 3[16.7 µM]
SMILES | FGF22 binding | S100A4 inh HTS | CFTR F508del cor | E-selectin induc | Env fusion inh
COc1ccc(-n2c(C)nc(=O)c(-c3ccccc3)c2C)cc1 | . | . | . | . | -5
O=C(c1ccc2c3c(cccc13)CC2)C1CCCN(C(=O)c2ccc(=O)[nH]c2)C1 (stereo not given) | 0 | -20 | -1 | . | 21
COc1ccc(NC(=O)N(C)C[C@@H]2Oc3ccc(N(C)C)cc3C(=O)N([C@H](C)CO)C[C@@H]2C)cc1 | . | 35 | 3 | 0 | -1[16.7 µM]
COc1ccc(NC(=O)CCCC(=O)O)cc1Cl | 43* | 1 | -2 | 13 | -2
CC(C)(C)NC(=O)COC(=O)c1ccc(Cl)nc1 | 43* | -5 | -1 | . | 15
O=[N+]([O-])c1cccc(S(=O)(=O)NCCOc2cccc3cccnc23)c1 | 0 | -3 | -1 | -1 | 0
CCCN1[C@H](CO)[C@H](c2ccc(C3=CCCCC3)cc2)[C@@H]1CNC(=O)COC | . | -1 | -2 | 0 | .
CCn1c2ccccc2c2cc(/C=N/NC(=O)c3ccc(O)cc3)ccc21 | 1 | 3 | 0 | . | .
CCc1nnc(NC(=O)CSc2n[nH]c(-c3ccccc3O)n2)s1 | 1.8* | -2 | 0 | . | -1
CCc1ccc(NC(=O)CSc2nc3[nH]ncc3c(=O)[nH]2)cc1 | 43* | 5 | 3 | . | 1
COCC(=O)Nc1ccc2c(c1)C(=O)N(C)C[C@@H](OC)[C@@H](C)CN(C)[C@H](C)CO2 | . | 5 | 2 | 0 | 60*[16.7 µM]
Cc1noc(C)c1S(=O)(=O)Nc1ccc2c(c1)C(=O)N([C@@H](C)CO)C[C@@H](C)[C@@H](CN(C)C(=O)Nc1ccc(F)cc1)O2 | . | . | -1 | 0 | -18[16.7 µM]
CCOC(=O)C1=CCN(S(=O)(=O)c2ccc(F)cc2)C1c1cccc(Cl)c1 (stereo not given) | 41 | 12 | 4 | 0 | 16
O=C(OCC(=O)N1CCN(c2ccccc2)CC1)c1cccc([N+](=O)[O-])c1 | -1 | -3 | 1 | . | 71*
Cc1noc(C)c1NC(=O)Nc1ccc2c(c1)C(=O)N([C@@H](C)CO)C[C@H](C)[C@@H](CN(C)Cc1ccc(C(=O)O)cc1)OCCCC[C@H](C)O2 | 0 | . | -2 | 0 | -19[16.7 µM]
C[C@H](CO)N1C[C@H](C)[C@@H](CN(C)S(C)(=O)=O)Oc2cc(-c3ccc(F)cc3)ccc2S1(=O)=O | . | . | -1 | -1 | 13[16.7 µM]
CCCn1c(SCC(=O)Nc2cc(Cl)ccc2Cl)n[nH]c1=O | 43* | -5 | 0 | 0 | -79
CS(=O)(=O)N1CCN(c2ccccc2[N+](=O)[O-])CC1 | 43* | -5 | -2 | . | 11
Clc1ccc(-c2cnc3ccccc3n2)cc1 | . | . | . | . | -160
Cc1cc2occ(CC(=O)NC3CCCc4ccccc43)c2cc1C (stereo not given) | 43* | -4 | -4 | . | 4
C[C@H](CO)N1C[C@H](C)[C@H](CN(C)S(=O)(=O)c2ccccc2F)Oc2ncc(/C=C/c3ccccc3)cc2C1=O | 0 | 1 | 1 | 0 | 71*[16.7 µM]
C[C@H]1CCCCO[C@H](CN(C)S(C)(=O)=O)[C@@H](C)CN([C@@H](C)CO)C(=O)c2cc(NC(=O)c3ccccc3)ccc2O1 | . | 7 | -3 | 0 | 1[16.7 µM]

Source: PubChem BioAssay
